# Experimental data reported in ChEMBL document CHEMBL1134126, “Phenylcyanoguanidines as inhibitors of glucose-induced insulin secretion from beta cells” (Bioorg Med Chem Lett, 2001).
# pIC50: −log10 of the molar value.
# How the values were obtained:
# Rattus norvegicus [1] = organism: Rattus norvegicus; assay: In vitro ability to relax phenylephrine contracted rat aorta rings; assay type: functional
# [2] = In vitro membrane potential on murine beta-TC3 cells; NA= not active; assay type: functional, Mus musculus
# Beta-TC6 [3] = assay: Percent efficacy of compound for the in vitro inhibition of insulin release from murine beta-TC6 cells; assay type: functional, Mus musculus
# Summary of the method: (§1)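 βTC6 cells washed twice in NN buffer (pH-buffered Krebs-type saline with HEPES) plus 0.1% BSA, preincubated 60 min, then incubated 3 h with 22 mM glucose, 0.1 mM IBMX and serial compound dilutions. Supernatant insulin measured by competition ELISA against rat insulin standards with peroxidase-labelled insulin and TMB read-out. EC50 (potency) and percentage inhibition (efficacy) derived from curves; at least two experiments.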
# Beta-TC6 [4] = assay: In vitro inhibition of insulin release from murine beta-TC6 cells; assay type: functional, cell-based; conditions: Mus musculus; summary of the method: as §1
# [5] = In vitro membrane potential on murine beta-TC3 cells; assay type: functional; conditions: Mus musculus
# Rattus norvegicus [6] = organism: Rattus norvegicus; assay: Concentration required for the inhibition of insulin release from rat islets; assay type: functional
# Summary of the method: (§2)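 Rat islets isolated by collagenase digestion and Ficoll gradient (40–13%), cultured overnight in RPMI/10% FCS/11 mM glucose, then 10 islets per well overnight in DMEM/10% FCS/3 mM glucose. Tested as for βTC6: NN buffer with 0.1% BSA, 3 h with 22 mM glucose and compound dilutions, no IBMX; insulin by competition ELISA.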
# [7] = In vitro membrane potential on murine betaTC3 cells; NA=not active; assay type: functional, Mus musculus
# Rattus norvegicus [8] = organism: Rattus norvegicus; assay: Compound was evaluated for the inhibition of insulin release from rat islets; assay type: functional; summary of the method: as §2
pIC50 (Rattus norvegicus [1]),IC50 [2],pIC50 (Beta-TC6 [4]),pIC50 [5],pIC50 (Rattus norvegicus [6]),IC50 [7],pIC50 (Rattus norvegicus [8]),SMILES,Efficacy (Beta-TC6 [3]) [%]
6.60,,,,,,,CCC(C)(C)/N=C(\NC#N)Nc1cccnc1,
6.05,Not Active,,,,,,CCC(C)(C)/N=C(\NC#N)Nc1cc(C(F)(F)F)cc(C(F)(F)F)c1,
4.10,,5.41,4.89,5.32,,,COc1cc(N/C(=N/CCC(C)C)NC#N)cc(C(F)(F)F)c1,79
6.52,,5.64,,,Not Active,,CCC(C)(C)/N=C(\NC#N)Nc1cc(Cl)cc(Cl)c1,57
4.91,,5.30,6.05,,,,CCC/N=C(\NC#N)Nc1cc(C(F)(F)F)cc(C(F)(F)F)c1,58
6.30,,4.57,4.72,5.66,,,CC(/N=C(\NC#N)Nc1cc(Cl)cc(Cl)c1)C(C)(C)C (configuration not stated),86
4.51,,5.43,4.44,,,,CCC/N=C(\NC#N)Nc1cc(Cl)cc(Cl)c1,50
5.06,Not Active,5.34,,,,,CC(/N=C(\NC#N)Nc1cc(C(F)(F)F)cc(C(F)(F)F)c1)C(C)(C)C (configuration not stated),78
5.25,,5.70,6.30,,,,CC(C)CC/N=C(\NC#N)Nc1cc(C(F)(F)F)cc(C(F)(F)F)c1,77
4.73,,6.15,5.40,,,,CC(C)CC/N=C(\NC#N)Nc1cc(Cl)cc(Cl)c1,72
4.06,,< 4.00,< 4.00,,,,CC(/N=C(\NC#N)Nc1cccc(C(F)(F)F)c1)C(C)(C)C (configuration not stated),29
4.94,,4.65,4.11,,,5.21,CC1=Nc2ccc(Cl)cc2S(=O)(=O)N1 [DIAZOXIDE],23
5.82,,,,,,,CC(N/C(=N\C#N)Nc1ccncc1)C(C)(C)C (configuration not stated) [PINACIDIL ANHYDROUS],
